KCNK3 block: human KCNK3 channel inhibition, primary screen | 340,000 compounds, 0.84% hits | B-score at 10 µM | O14649 | AID 602410 | CHO-KCNK3 thallium flux, FluxOR fluorescence; stronger effect = lower value;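 active = B-score under library mean minus 4 SD, starting fluorescence ratio at most library mean plus 5 SD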;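 also: more negative B-score means stronger inhibition of thallium flux through KCNK3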
Target sequence (O14649 whole entry, looked up): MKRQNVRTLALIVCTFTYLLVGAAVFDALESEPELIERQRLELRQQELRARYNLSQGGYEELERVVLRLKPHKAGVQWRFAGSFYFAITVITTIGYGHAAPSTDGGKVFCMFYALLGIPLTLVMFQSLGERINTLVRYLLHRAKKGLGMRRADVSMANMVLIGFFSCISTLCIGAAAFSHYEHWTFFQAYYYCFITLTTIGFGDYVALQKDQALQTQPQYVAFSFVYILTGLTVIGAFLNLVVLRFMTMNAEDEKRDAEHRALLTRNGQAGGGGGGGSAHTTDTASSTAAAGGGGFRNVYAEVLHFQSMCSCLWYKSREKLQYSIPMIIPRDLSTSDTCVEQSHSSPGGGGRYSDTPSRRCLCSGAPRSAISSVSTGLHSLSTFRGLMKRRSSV
KCNQ1 block: inhibitors of human KCNQ1 potassium channel. P51787. AID 2642. B-score at 10 µM. 310,000 compounds, 1.3% hits. CHO-K1 KCNQ1, FluxOR thallium flux fluorescence; stronger effect = higher value;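 active = compounds whose thallium flux B-score, printed positive for inhibition, exceeds three library SD while starting fluorescence stays within three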;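 also: channel opened by potassium depolarization with thallium stimulus after 20 min compound exposure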
KCNK9 block: human KCNK9 channel inhibition. HEK293 KCNK9, FluxOR thallium flux fluorescence; stronger effect = lower value. B-score at 10 µM. 310,000 compounds, 1.2% hits. AID 488922;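 active = ratio B-score over 3 SD below the library mean, with starting fluorescence within 5 SD of its mean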;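 also: negative B-score means less thallium flux so channel inhibition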
hERG rescue: hERG (human) protection from proarrhythmic block; Q12809; CHO-hERG, FluxOR thallium flux, dofetilide IC70 present; activation (rescue from dofetilide block), less the hit threshold, % at 10 µM; 310,000 compounds, 0.51% hits; AID 1511;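 active = activation above the mean of controls blocked by dofetilide plus 5 SD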;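 also: thallium influx through hERG after potassium depolarization seen as dye fluorescence rise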
KCNQ1 act: potentiates or activates the human KCNQ1 potassium channel. P51787. CHO-K1 KCNQ1, thallium flux FluxOR fluorescence; stronger effect = higher value. B-score at 10 µM. 310,000 compounds, 0.35% hits. AID 2648;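 active = fluorescence ratio B-score, a plate-corrected score, at least three library SD, with initial intensity B-score within 5 SD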
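Doses: Single concentration per compound, DMSO matched to controls | Test system: KCNQ1-transfected CHO-K1 cells | Timing: 90 min dye loading and 20 min compound exposure, both at room temperature | Measured by: Kinetic FluxOR thallium fluorescence, 10-s 1-Hz baseline, 110-s post-stimulus read | Medium: Assay buffer with matched DMSO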
KCNK3 inh conf: human KCNK3 channel inhibition, confirmation assay; shares compounds with KCNK3 block; CHO-KCNK3 thallium flux, FluxOR fluorescence; 0% buffer, 100% carvedilol maximal block; ratio percent of control, % at 10 µM; 2,400 compounds, 99% hits;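 active = ratio percent of control, averaged over triplicates, above buffer control mean plus 5 SD, cut at about 64% in these data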;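 also: ratio is the fluorescence rise from min to max over baseline after thallium stimulus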
KCNK3 noninduced: activity in cells without induced KCNK3 expression | non-induced KCNK3 parental cells, FluxOR thallium flux; stronger effect = lower value | 2,400 compounds, 40% hits | AID 651747 | shares compounds with KCNK3 block | thallium flux ratio (lower = more inhibition) at 10 µM;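 active = thallium flux ratio, averaged over three wells, more than 5 SD below the buffer control mean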;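 also: host cells are CHO cells without KCNK3 induction; ratio is peak minus trough fluorescence over baseline then normalized to buffer controls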
Starred values were filed as active, the others as inactive; i = inactive; nt = not tested or not shown. Only some compounds are listed: those with a hit (about 3.1% of all), similar ones and a draw of the others.

SMILES	KCNK3 block	KCNQ1 block	KCNK9 block	hERG rescue	KCNQ1 act	KCNK3 inh conf	KCNK3 noninduced
CCCC(=O)Nc1ccc(C(=O)NNC(=S)NC(=O)c2cccs2)cc1	i	i	i	-10	i	nt	nt
Nc1c(N(Cc2ccccc2)C(=O)COc2ccc([N+](=O)[O-])cc2)c(=O)[nH]c(=O)n1Cc1ccccc1	i	nt	nt	nt	nt	nt	nt
COC(=O)C1=C(C)NC(C)=C(C(=O)OCC2CCCO2)C1c1cccc(Cl)c1 (stereo not given)	-11*	i	i	-14	i	117*	i
CC1CCN(S(=O)(=O)c2cc(C(=O)NC3(C)CCS(=O)(=O)C3)ccc2Br)CC1 (stereo not given)	i	nt	nt	nt	nt	nt	nt
COc1ccc(-c2oc(NC(=O)c3ccc(C)cc3)c(C#N)c2-c2ccc(OC)cc2)cc1	i	i	i	-1	i	nt	nt
Cc1cccc(/C=N/n2c(C3CCCCC3)n[nH]c2=S)c1	i	i	i	-4	i	nt	nt
CC(C)(C)c1ccc(S(=O)(=O)N2CCN(c3ncccn3)CC2)cc1	i	i	i	-4	i	nt	nt
NC(N)=N/N=C/c1ccc(OCc2ccc(Cl)cc2)cc1	-10*	7*	i	-30	i	70*	i
CC12CCC(=O)C=C1CCC1C2CCC2(C)C(c3csc(N)n3)CCC12 (stereo not given)	-14*	nt	nt	nt	nt	133*	0.12*
O=C(Nc1cccc(NC(=O)c2cccs2)c1)c1cccnc1	-9.3*	i	i	-2	i	89*	i
CC(C)(C)n1nnnc1C(c1cccnc1)N1CCN(c2cccc(C(F)(F)F)c2)CC1 (stereo not given)	-10*	i	i	-7	i	77*	i
COc1ccc(-c2ccc([C@H]3[C@@H]4C=CCC[C@@]4(C)C(=O)N3Cc3ccccc3)c(F)c2)cc1OC	i	i	i	-7	i	nt	nt
CCN(C(=O)c1ccco1)c1nc(-c2ccc(OC)cc2)cs1	i	i	i	-1	i	nt	nt
O=[N+]([O-])c1cc(C(F)(F)F)ccc1NCC1CCCO1 (stereo not given)	-9.7*	i	i	0	i	70*	i
CCCc1cc(=O)oc2c3c(cc(OCC(=O)NCCN4CCOCC4)c12)OC(C)(C)CC3	i	i	i	-8	i	nt	nt
O=S(=O)(c1ccccc1)N1CCN(Cc2cc3c(cc2Br)OCCO3)CC1	i	nt	nt	nt	nt	nt	nt
COCCn1nnnc1C(c1ccccc1OC)N1CCN(C(=O)c2ccco2)CC1 (stereo not given)	i	i	i	-2	i	nt	nt
Cc1ccc(C)n1-c1nccc(-c2ccco2)n1	i	i	i	-4	i	nt	nt
O=C(Nc1ccc(Cl)cc1)Nc1ccccc1CC[N+](=O)[O-]	-11*	8*	i	-11	i	82*	i
CCC(C)(C)NC(=O)C(c1cccs1)N(C(=O)c1ccn[nH]1)c1ccccc1 (stereo not given)	i	i	i	-9	i	nt	nt
CC(C)(C)NC(=O)NC(=O)CN1C(=O)NC(c2ccccc2)(c2ccccc2)C1=O	i	i	i	-6	i	nt	nt
CCC(C)NC(=O)Nc1ccc(F)c(Cl)c1 (stereo not given)	-10*	i	i	-10	i	92*	0.16*
CCCCN1CN(S(=O)(=O)c2ccc(OC)cc2)c2nc3ccccc3nc21	-8.9*	i	i	-9	i	90*	i
Cn1cc(SCC(=O)NCCc2ccccc2)c2ccccc21	i	i	i	-1	i	nt	nt
OC1(c2cccc(C(F)(F)F)c2)CCN(c2ncnc3c2[nH]c2ccc(F)cc23)CC1	-12*	nt	nt	nt	nt	132*	i
Cc1ccc(C(C(=O)NC2CCCCC2)N(Cc2cccnc2)C(=O)c2csnn2)cc1 (stereo not given)	i	i	i	-9	i	nt	nt
COc1ccc(CNc2nc(NCc3ccc(OC)cc3)n(C(C)=O)n2)cc1	i	i	i	2	i	nt	nt
CCc1ccc2c(CC(=O)Nc3cccc(S(=O)(=O)N4CCOCC4)c3)coc2c1	i	nt	nt	nt	nt	nt	nt

Screens: PubChem, Johns Hopkins Ion Channel Center
